Assay outcomes as filed in PubChem.
This excerpt belongs to a sample that is enriched for hits.
Myeloid diff MLP: induction of myeloid progenitor differentiation, primary screen, cell-based, flow cytometry, MLPCN library; ER-HoxA9 myeloid progenitors, lysozyme-GFP differentiation; calls only at 10 µM; 1% of 360,000 active;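 active = normalized GFP-positive differentiation at or above the plate's own cutoff, the solvent-only control mean plus 3 SD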;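 note: cells exposed to compound for four days before flow analysis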
Xi reactivation: activators of inactive X chromosome reactivation, primary screen, imaging, XiGFP fibroblasts, GFP high-content imaging, set 2; XiGFP mouse fibroblasts, % GFP-positive cells imaging, 3 d; cells co-treated with 5-aza-dC sensitizer; scaled so ellipticine positive control = 100%; 0.055% of 360,000 active; activation, % at 7.58 µM;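 active = mean normalized replicate activation at least 10% and every replicate at or above 10%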;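 note: 0% = median of on-plate neutral control wells and 100% = ellipticine 6 µM median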
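System: SV40-immortalized XiGFP fibroblast cells, line 68-5-11 / Incubation: 3-day compound exposure, then 15 min fixation at room temperature / Compound: single concentration per compound, delivered by pin transfer / Buffer or medium: DMEM plus 5-aza-dC sensitizer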
ABCB6 inh MLPCN: ABCB6 transporter inhibitors, primary screen, K562-ABCB6 cells, flow cytometry, MLPCN library; ATP-binding cassette sub-family B member 6 (Homo sapiens), Q9NP58; K562-ABCB6 porphyrin accumulation, 1 h; stronger effect = lower value; fluorescence ratio to DMSO, % at 10 µM; 0.19% of 360,000 active; AID 602162, 2011;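 active = fluorescence ratio to DMSO below 75%, the collection mean minus 3 SD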;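 note: signal is porphyrin accumulated inside mitochondria; 100% equals median channel fluorescence of DMSO control wells; lower ratio means ABCB6 inhibition with less porphyrin fluorescence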
Target sequence (Q9NP58 whole entry, looked up): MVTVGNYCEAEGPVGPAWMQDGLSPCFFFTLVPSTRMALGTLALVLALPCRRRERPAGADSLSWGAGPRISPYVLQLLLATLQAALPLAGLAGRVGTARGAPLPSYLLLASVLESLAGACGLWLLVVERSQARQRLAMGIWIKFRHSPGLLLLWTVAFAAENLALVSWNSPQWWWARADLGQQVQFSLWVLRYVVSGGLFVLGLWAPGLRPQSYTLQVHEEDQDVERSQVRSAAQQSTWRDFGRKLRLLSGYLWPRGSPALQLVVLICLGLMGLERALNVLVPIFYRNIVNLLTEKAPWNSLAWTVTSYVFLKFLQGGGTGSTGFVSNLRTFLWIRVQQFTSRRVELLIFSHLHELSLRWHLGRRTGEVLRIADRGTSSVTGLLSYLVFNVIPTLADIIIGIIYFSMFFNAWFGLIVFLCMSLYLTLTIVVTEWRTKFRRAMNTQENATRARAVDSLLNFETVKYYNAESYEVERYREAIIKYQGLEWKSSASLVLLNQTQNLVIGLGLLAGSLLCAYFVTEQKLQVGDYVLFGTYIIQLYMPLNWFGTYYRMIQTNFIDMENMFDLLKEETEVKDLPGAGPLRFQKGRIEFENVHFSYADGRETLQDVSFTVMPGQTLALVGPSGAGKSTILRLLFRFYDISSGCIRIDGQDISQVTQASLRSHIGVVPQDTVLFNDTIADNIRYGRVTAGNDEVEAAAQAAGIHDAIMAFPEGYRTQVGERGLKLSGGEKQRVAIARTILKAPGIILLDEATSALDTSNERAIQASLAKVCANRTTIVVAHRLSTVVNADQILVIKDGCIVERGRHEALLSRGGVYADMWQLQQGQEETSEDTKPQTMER
Myeloid diff CP1: inducers of myeloid progenitor differentiation, confirmation, cell-based, GFP/Mac1 flow cytometry, cherry pick 01; shares compounds with Myeloid diff MLP; AID 651706, 2012; ER-HoxA9 myeloid progenitors, GFP/Mac1 double-positive flow; calls only; 2% of 2,300 active;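 active = share of green or green-and-red cells above 9 and 9% in run 1 or 4 and 3% in run 2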
GFP autofluor: flagged as fluorescent in myeloid differentiation counter-screen; ER-HoxA9 myeloid progenitors, no estrogen, GFP autofluorescence flow cytometry; vehicle wells 0%, positive control 100%; 7.4% of 2,300 active; shares compounds with Myeloid diff MLP; fluorescence response, % (test concentration not listed);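 active = over 5% cells positive for green fluorescent reporter, or over 2% positive for both it and APC stain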;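 note: range taken on the double positive population between DMSO and positive control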
* = called active by the depositor; i = inactive; ? = inconclusive; . = no result shown; + = active, no number.

SMILES | Myeloid diff MLP | Xi reactivation | ABCB6 inh MLPCN | Myeloid diff CP1 | GFP autofluor
O=C(C[C@H]1CC[C@H](NC(=O)CCN2CCCCC2)[C@@H](CO)O1)NCc1ccc(Cl)c(Cl)c1 | . | 0 | . | . | .
COc1ccc(NC(=O)N[C@H]2CC[C@H](CCNS(=O)(=O)c3ccccc3F)O[C@H]2CO)cc1 | . | 0 | . | . | .
COc1ccc(/C=C2\SC(=S)N(CCC(=O)Nc3ccccc3C(=O)O)C2=O)cc1 | i | 0 | 96 | . | .
Cc1cc(C)c(S(=O)(=O)NC2CC(C)(C)NC(C)(C)C2)cc1C | + | 0 | 104 | i | 0
COC(=O)c1cc(C(=O)c2cc(Cl)ccc2O)coc1=N | i | 0 | 105 | . | .
C[C@@H]1CN(C)C(=O)c2cccc(NS(C)(=O)=O)c2O[C@H]1CN(C)C | . | 0 | . | . | .
COc1ccc2c3c([nH]c2c1)[C@H](CO)N(C(=O)Nc1ccc(F)cc1)CC31CN(C(=O)Nc2ccccc2)C1 | . | 0 | . | . | .
COc1ccc(CN(C)C[C@@H]2OCCCC[C@H](C)Oc3ccc(NC(=O)Cc4ccccc4)cc3C(=O)N([C@@H](C)CO)C[C@H]2C)cc1 | . | 1 | . | . | .
Fc1ccccc1NC(=S)N1CCN(Cc2ccc3c(c2)OCO3)CC1 | i | 0 | 89 | . | .
Cn1nnnc1Sc1ccc([N+](=O)[O-])cc1Cl | i | 0 | 96 | i | 0
CN1C(=O)c2cc(NC(=O)c3cc(F)cc(F)c3)ccc2OC[C@@H]2O[C@@H](CC(=O)O)CC[C@@H]21 | . | 0 | . | . | .
C[C@@H]1CN([C@@H](C)CO)C(=O)c2cc(NC(=O)Nc3cccc4ccccc34)ccc2O[C@@H](C)CCCCO[C@@H]1CN(C)S(=O)(=O)c1ccc(F)cc1 | . | 0 | . | . | .
Nc1ccc(S(=O)(=O)Nc2nccc(/C=C/c3cccc([N+](=O)[O-])c3)n2)cc1 | i | 0 | 91 | . | .
COc1ccc(NC(=O)N2CCN(C(=O)Nc3ccc(OC)cc3)CC2)cc1 | i | 0 | 86 | . | .
Cc1ccc(C(=O)C[n+]2cccc3ccccc32)cc1 | + | . | 716 | i | 1
O=C(CCN1CCCCC1)NCC[C@H]1CC[C@@H](NS(=O)(=O)c2cccc(F)c2)[C@@H](CO)O1 | . | 0 | . | . | .
C[C@@H]1CN([C@H](C)CO)C(=O)c2ccccc2-c2ccccc2CO[C@H]1CN(C)C(=O)Nc1ccc(F)cc1 | . | 0 | . | . | .
C[C@H]1CN([C@@H](C)CO)C(=O)c2cccc(NC(=O)CCCCCC(=O)Nc3ccccc3N)c2O[C@H]1CN(C)S(=O)(=O)c1ccc(F)cc1 | . | 0 | . | . | .
N#C[C@H]1[C@H](c2ccccc2C2=CCCC2)[C@@H](CO)N1C(=O)NC1CCCC1 | . | 0 | . | . | .
O=C(NCc1ccccc1)C(c1ccc(-c2ccccc2)cc1)N1CCN(CCN2CCOCC2)CC1 (stereo not given) | i | 0 | . | . | .
CCCC(=O)Nc1ccc2c(c1)OC[C@H](C)N(CCC(F)(F)F)C[C@H](C)[C@H](OC)CN(C)C2=O | . | 0 | . | . | .
CSc1cccc(NC(=O)c2ccc(Cl)nc2)c1 | i | . | 103 | i | 0
CCc1nc(N)nc(N)c1-c1ccc(NCCN)c([N+](=O)[O-])c1 | ? | 0 | 123 | . | .
COc1ccccc1C1(CCNS(=O)(=O)c2ccc(C)cc2)CCOC(C(C)C)C1 (stereo not given) | + | . | 99 | i | 0
COc1ccc2ccccc2c1CNC(=O)CC1C(=O)NCCN1CC(C)C (stereo not given) | + | 0 | 108 | i | 0
SMILES | Myeloid diff MLP | Xi reactivation | ABCB6 inh MLPCN | Myeloid diff CP1 | GFP autofluor
CCCNC(=O)N1CC2(C1)CN(C(=O)COC)[C@@H](CO)c1c2c2ccc(OC)cc2n1C | . | 0 | . | . | .
Cc1ccc(NC(=O)CN(C)Cc2cc(=O)n3ccsc3n2)cc1 | i | 0 | 176 | i | 1
Cc1cc(C)nc(SCc2ccc(C(=O)N/N=C/c3ccccc3C(=O)O)cc2)n1 | i | 0 | 94 | . | .
CCOC(=O)C1=NN(C(=O)c2ccccc2)C(O)(c2ccc(C)cc2)C1 (stereo not given) | i | 0 | 102 | . | .
COc1cc2oc(=O)cc(-c3ccc(-c4ccc(C#N)cc4)cc3)c2c(OC)c1OC | i | 0 | 96 | i | 0
O=C(c1ccccc1)N1CC2(C1)[C@H](c1ccccc1)[C@H](CO)N2Cc1cc(F)ccc1F | . | 0 | . | . | .
C[C@@H]1CN([C@H](C)CO)C(=O)c2cc(C3=CCCCC3)cnc2O[C@H]1CN(C)C(=O)CN1CCOCC1 | . | 0 | . | . | .
COc1ccc(S(=O)(=O)N(C)C[C@@H]2Oc3ccc(NC(=O)Cn4cnnn4)cc3C(=O)N([C@H](C)CO)C[C@@H]2C)cc1 | . | -1 | . | . | .
O=C1CCC/C=C/C[C@@H](CC(=O)N(CCO)Cc2ccccc2)C(=O)NC[C@@H](c2ccccc2)O1 | i | 0 | 101 | i | 0
C[C@@H]1CN([C@@H](C)CO)C(=O)c2cc(NC(=O)CCC(F)(F)F)ccc2O[C@@H]1CN(C)Cc1ccc(C(=O)O)cc1 | . | -1 | . | . | .
c1ccc(Nc2ccnc(Nc3ccccc3)n2)cc1 | ? | 0 | 96 | . | .
CCCNC(=O)COC(=O)c1ccccc1OCc1ccc(Cl)cc1 | + | . | 98 | i | 0
COC(=O)c1sc2nc[nH]c(=O)c2c1C | i | . | 112 | . | .
O=C(c1ccc(S(=O)(=O)N2CCOCC2)cc1)N1CCN(c2ccccc2F)CC1 | i | . | 95 | . | .
COc1cc(C#Cc2c(-c3cncn3C)n(C)c3ccc(-c4ccc5[nH]ccc5c4)cc23)cc(OC)c1 | i | 0 | 97 | i | 98*
C=CCN1C(=O)/C(=C2/Sc3ccc(OC)cc3N2C)SC1=Nc1cccc(O)c1 | i | 0 | 107 | i | 0
CC(C)C1O/C(=N/C(=O)Nc2ccc(Cl)c(Cl)c2)NC1=O (stereo not given) | i | . | 99 | i | 0
CN(C)CCCNC(=O)C[C@@H]1CC[C@H]2[C@H](COc3ccc(NS(C)(=O)=O)cc3C(=O)N2C)O1 | . | 0 | . | . | .
CCC(=O)N1CC2(C1)[C@H](c1ccccc1)[C@H](CO)N2C(=O)c1cccnc1 | . | 0 | . | . | .
COc1ccc(N2CCN(CC(=O)c3ccc(O)cc3O)CC2)cc1 | i | 0 | 105 | . | .
COc1cc2c(cc1OC)C(=Cc1ccc(N(C)C)cc1)C=C2 | i | 0 | 99 | . | .
COCC(=O)N1CC2(C1)CN(S(C)(=O)=O)[C@@H](CO)c1[nH]c3cc(OC)ccc3c12 | . | 0 | . | . | .
C[C@@H]1CN([C@@H](C)CO)C(=O)c2cc(NS(=O)(=O)c3ccccc3)ccc2O[C@@H]1CN(C)CC1CCCCC1 | . | 0 | . | . | .
O=C(C[C@@H]1CC[C@@H]2[C@H](COC[C@H](O)CN2S(=O)(=O)c2ccccc2Cl)O1)NCc1ccccc1Cl | . | 0 | . | . | .
Cc1ccc(C2(C)NC(=O)N(CC(=O)Nc3cc(S(=O)(=O)N4CCCCC4)ccc3OC(C)C)C2=O)cc1 (stereo not given) | + | 0 | 98 | i | 0
